{
  "source": "ChEMBL document CHEMBL4304739",
  "about": "“Discovery of 3-(Indol-5-yl)-indazole Derivatives as Novel Myeloid Differentiation Protein 2/Toll-like Receptor 4 Antagonists for Treatment of Acute Lung Injury” (J Med Chem, 2019)",
  "key": {"[1]": {"target": "Serine/threonine-protein kinase pim-2 (Homo sapiens) (UniProt Q9P1W9)", "assay": "Inhibition of wild-type human partial length PIM2 (M1 to E291 residues) expressed in bacterial expression system at 1 uM by Kinomescan method", "in_short": "(§1)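 Binding-competition screen on the KINOMEscan platform, run by the provider, with the test compound at 1 μM. Readout is percent of control: (test signal − positive control signal)/(negative control signal − positive control signal) × 100. The DMSO negative control is set as 100% Ctrl and a control compound as 0% Ctrl. Lower values mean stronger hits.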"}, "[2]": {"target": "Serine/threonine-protein kinase DCLK1 (Homo sapiens) (UniProt O15075)", "sequence (O15075 whole entry, the tested form may be a part)": "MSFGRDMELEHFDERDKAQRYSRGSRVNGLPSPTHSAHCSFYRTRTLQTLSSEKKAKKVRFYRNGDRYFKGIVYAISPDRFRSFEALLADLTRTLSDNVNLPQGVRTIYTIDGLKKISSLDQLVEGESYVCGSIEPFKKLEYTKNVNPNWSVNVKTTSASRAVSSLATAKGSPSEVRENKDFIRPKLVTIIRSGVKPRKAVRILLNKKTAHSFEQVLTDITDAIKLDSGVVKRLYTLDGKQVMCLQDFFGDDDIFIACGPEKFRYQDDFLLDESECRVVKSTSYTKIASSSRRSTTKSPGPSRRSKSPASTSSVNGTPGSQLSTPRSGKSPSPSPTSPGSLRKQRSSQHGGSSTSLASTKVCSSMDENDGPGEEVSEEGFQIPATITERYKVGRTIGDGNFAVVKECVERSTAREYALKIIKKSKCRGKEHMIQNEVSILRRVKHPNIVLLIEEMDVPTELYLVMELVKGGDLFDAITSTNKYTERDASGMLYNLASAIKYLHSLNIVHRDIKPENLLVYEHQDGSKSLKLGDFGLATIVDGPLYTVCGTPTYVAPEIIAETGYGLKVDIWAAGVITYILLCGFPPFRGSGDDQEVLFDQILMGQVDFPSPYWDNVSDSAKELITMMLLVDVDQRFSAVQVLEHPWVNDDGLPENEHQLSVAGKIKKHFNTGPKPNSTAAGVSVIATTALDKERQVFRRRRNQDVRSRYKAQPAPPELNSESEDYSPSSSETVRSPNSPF", "assay": "Inhibition of wild-type human partial length DCAMKL1 (L270 to A662 residues) expressed in mammalian expression system at 1 uM by Kinomescan method", "in_short": "as §1"}, "Mus musculus": {"tested_on": "Mus musculus", "assay": "Antiinflammatory activity in LPS-induced C57BL/6 mouse model of acute lung injury assessed as appearance of normal pulmonary lobule structure at 5 to 10 mg/kg, iv pretreated for 15 mins followed by LPS stimulation and measured after 6 hrs by H and E staining-based microscopic analysis", "format": "functional, organism-based", "in_short": "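Male C57BL/6 mice (18−22 g; n=8 per group). Compound in 0.1% CMC-Na given by tail vein injection 15 min before intraperitoneal LPS (20 mg/kg); controls received saline. Mice were sacrificed 6 h after LPS, and serum and lung tissue were collected.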"}, "[3]": {"target": "Mitogen-activated protein kinase 3 (Homo sapiens) (UniProt P27361)", "sequence (P27361 whole entry, the tested form may be a part)": "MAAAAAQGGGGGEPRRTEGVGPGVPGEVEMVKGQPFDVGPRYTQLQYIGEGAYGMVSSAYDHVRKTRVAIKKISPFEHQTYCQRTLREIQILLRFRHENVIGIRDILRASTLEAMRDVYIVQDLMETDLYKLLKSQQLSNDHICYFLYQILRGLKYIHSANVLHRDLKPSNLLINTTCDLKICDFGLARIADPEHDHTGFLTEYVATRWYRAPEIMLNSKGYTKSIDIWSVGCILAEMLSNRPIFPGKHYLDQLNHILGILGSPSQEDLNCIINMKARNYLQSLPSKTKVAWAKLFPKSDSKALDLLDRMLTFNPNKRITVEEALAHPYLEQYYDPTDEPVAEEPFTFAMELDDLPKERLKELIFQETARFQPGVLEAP", "assay": "Inhibition of wild-type human full length ERK1 (M1 to P379 residues) expressed in bacterial expression system at 1 uM by Kinomescan method", "in_short": "(§2)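 KINOMEscan competition binding screen at 1 μM compound. Results reported as % of control = (test − positive control)/(DMSO negative control − positive control) × 100, where lower values mean stronger hits.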"}, "[4]": {"target": "Serine/threonine-protein kinase PLK4 (Homo sapiens) (UniProt O00444)", "assay": "Inhibition of wild-type human partial length PLK4 (M1 to S273 residues) expressed in mammalian expression system at 1 uM by Kinomescan method", "in_short": "as §1"}, "[5]": {"target": "Cyclin-dependent kinase 9 (Homo sapiens) (UniProt P50750)", "assay": "Inhibition of wild-type human full length CDK9 (M1 to F372 residues) expressed in bacterial expression system at 1 uM by Kinomescan method", "in_short": "as §2"}, "[6]": {"target": "Cyclin-dependent kinase 2 (Homo sapiens) (UniProt P24941)", "assay": "Inhibition of wild-type human full length CDK2 (M1 to L298 residues) expressed in bacterial expression system at 1 uM by Kinomescan method", "in_short": "as §2"}, "[7]": {"target": "Phosphatidylinositol 4,5-bisphosphate 3-kinase catalytic subunit alpha isoform (Homo sapiens) (UniProt P42336)", "sequence (P42336 whole entry, the tested form may be a part, canonical isoform)": "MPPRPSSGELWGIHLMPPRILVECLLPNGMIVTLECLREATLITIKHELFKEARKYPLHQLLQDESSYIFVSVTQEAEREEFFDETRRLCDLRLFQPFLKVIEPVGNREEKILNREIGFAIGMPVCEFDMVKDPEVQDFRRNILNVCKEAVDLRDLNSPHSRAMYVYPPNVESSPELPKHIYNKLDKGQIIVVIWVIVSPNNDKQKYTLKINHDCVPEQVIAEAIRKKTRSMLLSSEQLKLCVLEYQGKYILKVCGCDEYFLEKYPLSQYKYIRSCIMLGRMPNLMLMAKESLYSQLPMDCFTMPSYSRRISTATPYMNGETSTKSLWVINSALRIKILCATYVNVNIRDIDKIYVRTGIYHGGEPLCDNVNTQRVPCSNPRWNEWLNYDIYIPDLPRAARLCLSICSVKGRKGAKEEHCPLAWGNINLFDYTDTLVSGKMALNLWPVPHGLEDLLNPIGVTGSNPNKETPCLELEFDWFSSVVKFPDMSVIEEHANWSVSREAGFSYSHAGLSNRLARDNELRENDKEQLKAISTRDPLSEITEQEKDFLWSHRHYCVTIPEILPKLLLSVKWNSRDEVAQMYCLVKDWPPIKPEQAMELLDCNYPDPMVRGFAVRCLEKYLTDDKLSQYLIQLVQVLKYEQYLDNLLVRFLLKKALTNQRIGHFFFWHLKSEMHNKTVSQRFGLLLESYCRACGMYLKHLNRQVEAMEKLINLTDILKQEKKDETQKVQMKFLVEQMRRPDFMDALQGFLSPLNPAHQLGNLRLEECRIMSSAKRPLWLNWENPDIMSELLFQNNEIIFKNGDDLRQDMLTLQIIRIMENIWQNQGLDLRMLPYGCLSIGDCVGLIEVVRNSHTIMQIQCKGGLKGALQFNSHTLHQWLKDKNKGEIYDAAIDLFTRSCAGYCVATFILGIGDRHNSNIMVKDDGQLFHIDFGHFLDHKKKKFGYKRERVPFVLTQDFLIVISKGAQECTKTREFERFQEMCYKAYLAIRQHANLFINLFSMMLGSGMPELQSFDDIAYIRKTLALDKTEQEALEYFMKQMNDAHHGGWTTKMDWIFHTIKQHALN", "assay": "Inhibition of wild-type human partial length PIK3CA (R108 to N1068 residues) expressed in mammalian expression system at 1 uM by Kinomescan method", "in_short": "as §1"}, "[8]": {"target": "Serine/threonine-protein kinase PAK 4 (Homo sapiens) (UniProt O96013)", "assay": "Inhibition of wild-type human partial length PAK4 (Q144 to R438 residues) expressed in bacterial expression system at 1 uM by Kinomescan method", "in_short": "as §1"}, "[9]": {"tested_on": "Tyrosine-protein kinase ABL1 (Homo sapiens), P00519 [E255K]", "assay": "Inhibition of human phosphorylated ABL1 E255K mutant (S229 to K512 residues) expressed in mammalian expression system at 1 uM by Kinomescan method", "in_short": "as §2"}, "[10]": {"target": "Serine/threonine-protein kinase pim-3 (Homo sapiens) (UniProt Q86V86)", "assay": "Inhibition of wild-type human partial length PIM3 (G16 to A317 residues) expressed in bacterial expression system at 1 uM by Kinomescan method", "in_short": "as §1"}, "[11]": {"target": "Focal adhesion kinase 1 (Homo sapiens) (UniProt Q05397)", "sequence (Q05397 2-1052 limits assumed)": "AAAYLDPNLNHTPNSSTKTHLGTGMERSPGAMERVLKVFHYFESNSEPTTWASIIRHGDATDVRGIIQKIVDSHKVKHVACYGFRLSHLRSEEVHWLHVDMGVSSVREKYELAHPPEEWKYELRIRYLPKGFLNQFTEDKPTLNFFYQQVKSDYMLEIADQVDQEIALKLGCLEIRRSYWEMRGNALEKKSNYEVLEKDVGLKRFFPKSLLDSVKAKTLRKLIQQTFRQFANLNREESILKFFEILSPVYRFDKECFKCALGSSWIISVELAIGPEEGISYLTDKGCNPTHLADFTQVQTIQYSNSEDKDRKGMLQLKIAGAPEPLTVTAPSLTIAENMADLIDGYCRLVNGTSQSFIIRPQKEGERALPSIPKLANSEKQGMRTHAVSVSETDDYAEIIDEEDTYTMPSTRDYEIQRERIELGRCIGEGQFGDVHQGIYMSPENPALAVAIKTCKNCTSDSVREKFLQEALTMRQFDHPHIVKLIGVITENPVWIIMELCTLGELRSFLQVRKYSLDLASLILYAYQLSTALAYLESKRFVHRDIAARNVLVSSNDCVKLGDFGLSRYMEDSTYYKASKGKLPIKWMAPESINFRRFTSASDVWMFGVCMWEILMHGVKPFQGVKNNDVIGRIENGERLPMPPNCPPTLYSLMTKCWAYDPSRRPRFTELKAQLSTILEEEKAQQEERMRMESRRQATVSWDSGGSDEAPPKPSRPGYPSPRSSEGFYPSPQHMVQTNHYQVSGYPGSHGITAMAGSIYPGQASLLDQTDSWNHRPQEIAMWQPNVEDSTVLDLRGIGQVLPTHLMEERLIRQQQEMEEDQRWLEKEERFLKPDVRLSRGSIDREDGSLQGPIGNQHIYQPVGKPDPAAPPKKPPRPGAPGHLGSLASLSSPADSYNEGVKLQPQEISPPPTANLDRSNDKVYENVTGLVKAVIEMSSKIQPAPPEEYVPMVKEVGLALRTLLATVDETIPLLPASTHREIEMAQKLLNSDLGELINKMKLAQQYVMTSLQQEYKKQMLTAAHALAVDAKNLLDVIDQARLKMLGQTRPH", "assay": "Inhibition of wild-type human partial length FAK (D402 to R696 residues) expressed in bacterial expression system at 1 uM by Kinomescan method", "in_short": "as §1"}, "[12]": {"target": "Serine/threonine-protein kinase STK11 (Homo sapiens) (UniProt Q15831)", "assay": "Inhibition of wild-type human full length LKB1 (M1 to Q433 residues) expressed in bacterial expression system at 1 uM by Kinomescan method", "in_short": "as §2"}, "[13]": {"target": "Tyrosine-protein kinase JAK3 (Homo sapiens) (UniProt P52333)", "assay": "Inhibition of wild-type human partial length JAK3 JH1 catalytic domain (I781 to S1124 residues) expressed in mammalian expression system at 1 uM by Kinomescan method", "in_short": "as §1"}, "[14]": {"target": "Aurora kinase A (Homo sapiens) (UniProt O14965)", "assay": "Inhibition of wild-type human partial length AURKA (E122 to K401 residues) expressed in mammalian expression system at 1 uM by Kinomescan method", "in_short": "as §1"}, "[15]": {"target": "Dual specificity tyrosine-phosphorylation-regulated kinase 1B (Homo sapiens) (UniProt Q9Y463)", "assay": "Inhibition of wild-type human full length DYRK1B (M1 to S629 residues) expressed in bacterial expression system at 1 uM by Kinomescan method", "in_short": "as §2"}, "[16]": {"target": "Angiopoietin-1 receptor (Homo sapiens) (UniProt Q02763)", "assay": "Inhibition of wild-type human partial length TIE2 (N804 to T1112 residues) expressed in bacterial expression system at 1 uM by Kinomescan method", "in_short": "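Single-concentration screen at 1 μM on the KINOMEscan panel (98 kinases), run by the platform provider. Results are given as percent of control: % Ctrl = [(test signal − positive control signal)/(negative control signal − positive control signal)] × 100. DMSO serves as negative control (100% Ctrl) and a control compound as positive control (0% Ctrl). Lower values mean stronger binding hits.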"}, "Toll-like receptor 4": {"target": "Toll-like receptor 4 (Homo sapiens, UniProt O00206)", "sequence (O00206 whole entry)": "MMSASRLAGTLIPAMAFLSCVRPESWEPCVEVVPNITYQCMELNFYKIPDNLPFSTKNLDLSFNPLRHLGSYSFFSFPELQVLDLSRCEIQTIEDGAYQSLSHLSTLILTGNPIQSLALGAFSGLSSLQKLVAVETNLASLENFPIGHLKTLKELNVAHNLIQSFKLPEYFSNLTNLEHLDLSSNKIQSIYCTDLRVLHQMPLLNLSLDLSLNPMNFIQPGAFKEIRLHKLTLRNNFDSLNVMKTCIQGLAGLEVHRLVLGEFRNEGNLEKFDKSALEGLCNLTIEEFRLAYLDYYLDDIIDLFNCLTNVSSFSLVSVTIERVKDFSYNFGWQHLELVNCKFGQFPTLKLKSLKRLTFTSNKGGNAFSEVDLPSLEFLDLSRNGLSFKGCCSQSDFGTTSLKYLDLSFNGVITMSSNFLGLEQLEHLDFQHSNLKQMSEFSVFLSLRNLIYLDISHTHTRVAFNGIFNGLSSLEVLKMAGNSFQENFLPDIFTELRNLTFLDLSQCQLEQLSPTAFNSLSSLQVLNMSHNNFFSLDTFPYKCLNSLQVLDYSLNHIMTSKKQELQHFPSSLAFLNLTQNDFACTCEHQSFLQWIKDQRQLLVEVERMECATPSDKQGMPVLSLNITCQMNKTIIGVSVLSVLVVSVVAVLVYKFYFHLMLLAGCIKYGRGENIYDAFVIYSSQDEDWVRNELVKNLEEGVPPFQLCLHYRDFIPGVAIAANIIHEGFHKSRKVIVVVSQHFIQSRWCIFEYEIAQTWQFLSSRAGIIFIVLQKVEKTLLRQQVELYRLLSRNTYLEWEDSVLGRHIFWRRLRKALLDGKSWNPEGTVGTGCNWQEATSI", "assay": "Inhibition of HA-tagged/FLAG-tagged TLR4 (unknown origin) homodimerization expressed in HEK293T cells by co-immunoprecipitation method", "format": "cell-based", "in_short": "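HEK293T cells co-transfected with HA- and Flag-tagged TLR4 plasmids. Compound at various concentrations or vehicle added 6 h after transfection. Lysates immunoprecipitated with protein A/G agarose and detected by immunoblot with anti-HA and anti-Flag antibodies.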"}, "[17]": {"target": "Serine/threonine-protein kinase Chk1 (Homo sapiens) (UniProt O14757)", "assay": "Inhibition of wild-type human partial length CHEK1 (M1 to G289 residues) expressed in bacterial expression system at 1 uM by Kinomescan method", "in_short": "as §1"}, "[18]": {"target": "Mitogen-activated protein kinase kinase kinase 4 (Homo sapiens) (UniProt Q9Y6R4)", "assay": "Inhibition of wild-type human partial length MAP3K4 (G1319 to E1608 residues) expressed in bacterial expression system at 1 uM by Kinomescan method", "in_short": "as §1"}, "[19]": {"target": "MAP kinase-activated protein kinase 2 (Homo sapiens) (UniProt P49137)", "assay": "Inhibition of wild-type human partial length MAPKAPK2 (V48 to D345 residues) expressed in bacterial expression system at 1 uM by Kinomescan method", "in_short": "as §1"}, "[20]": {"tested_on": "Serine/threonine-protein kinase B-raf (Homo sapiens), P15056 [V600E]", "assay": "Inhibition of human partial length BRAF V600E mutant (S429 to E741 residues) expressed in mammalian expression system at 1 uM by Kinomescan method", "in_short": "as §2"}, "[21]": {"target": "Ephrin type-A receptor 2 (Homo sapiens) (UniProt P29317)", "sequence (P29317 whole entry, the tested form may be a part)": "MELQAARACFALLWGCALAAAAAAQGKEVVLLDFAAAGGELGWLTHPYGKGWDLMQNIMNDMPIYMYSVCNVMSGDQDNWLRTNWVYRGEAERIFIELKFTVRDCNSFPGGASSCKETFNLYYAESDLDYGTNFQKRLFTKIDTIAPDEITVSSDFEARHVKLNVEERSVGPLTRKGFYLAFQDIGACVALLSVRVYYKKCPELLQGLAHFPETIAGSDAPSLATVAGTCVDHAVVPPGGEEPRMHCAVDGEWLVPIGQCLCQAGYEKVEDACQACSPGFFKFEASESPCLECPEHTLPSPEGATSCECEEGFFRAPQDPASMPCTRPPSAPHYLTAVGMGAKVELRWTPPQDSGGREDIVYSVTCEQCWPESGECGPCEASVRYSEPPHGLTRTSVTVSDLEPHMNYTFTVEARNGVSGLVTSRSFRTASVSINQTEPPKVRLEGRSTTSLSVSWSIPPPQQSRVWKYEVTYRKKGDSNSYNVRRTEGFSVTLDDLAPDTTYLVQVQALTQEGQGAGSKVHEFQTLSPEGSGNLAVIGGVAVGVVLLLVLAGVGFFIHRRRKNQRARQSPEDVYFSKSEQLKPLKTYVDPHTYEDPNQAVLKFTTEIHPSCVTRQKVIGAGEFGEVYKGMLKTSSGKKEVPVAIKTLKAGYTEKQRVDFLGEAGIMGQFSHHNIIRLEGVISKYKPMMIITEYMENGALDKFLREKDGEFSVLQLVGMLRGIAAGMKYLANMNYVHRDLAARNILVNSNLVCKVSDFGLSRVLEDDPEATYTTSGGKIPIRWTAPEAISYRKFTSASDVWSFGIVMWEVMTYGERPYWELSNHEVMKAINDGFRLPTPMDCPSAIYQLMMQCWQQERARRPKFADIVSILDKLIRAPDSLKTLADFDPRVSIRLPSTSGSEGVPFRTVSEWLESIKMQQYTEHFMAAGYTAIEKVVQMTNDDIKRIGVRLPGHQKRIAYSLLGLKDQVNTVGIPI", "assay": "Inhibition of wild-type human partial length EPHA2 (T593 to V891 residues) expressed in bacterial expression system at 1 uM by Kinomescan method", "in_short": "as §1"}},
  "note": "The source made the active and inactive calls. No cut-off for these calls is given here.",
  "data": [
    {"smiles": "O=C(Nc1ccc2[nH]nc(-c3ccc4[nH]ccc4c3)c2c1)c1c(Cl)cccc1Cl", "values": [
      {"measurement": "inhibition", "setting": "[1]", "value": "inactive"},
      {"measurement": "inhibition", "setting": "[2]", "value": "inactive"},
      {"measurement": "Activity", "setting": "Mus musculus", "value": "Active"},
      {"measurement": "inhibition", "setting": "[3]", "value": "inactive"},
      {"measurement": "inhibition", "setting": "[4]", "value": "inactive"},
      {"measurement": "inhibition", "setting": "[5]", "value": "inactive"},
      {"measurement": "inhibition", "setting": "[6]", "value": "inactive"},
      {"measurement": "inhibition", "setting": "[7]", "value": "inactive"},
      {"measurement": "inhibition", "setting": "[8]", "value": "inactive"},
      {"measurement": "inhibition", "setting": "[9]", "value": "inactive"},
      {"measurement": "inhibition", "setting": "[10]", "value": "inactive"},
      {"measurement": "inhibition", "setting": "[11]", "value": "inactive"},
      {"measurement": "inhibition", "setting": "[12]", "value": "inactive"},
      {"measurement": "inhibition", "setting": "[13]", "value": "inactive"},
      {"measurement": "inhibition", "setting": "[14]", "value": "inactive"},
      {"measurement": "inhibition", "setting": "[15]", "value": "inactive"},
      {"measurement": "inhibition", "setting": "[16]", "value": "inactive"},
      {"measurement": "inhibition", "setting": "Toll-like receptor 4", "value": "Active"},
      {"measurement": "inhibition", "setting": "[17]", "value": "inactive"},
      {"measurement": "inhibition", "setting": "[18]", "value": "inactive"},
      {"measurement": "inhibition", "setting": "[19]", "value": "inactive"},
      {"measurement": "inhibition", "setting": "[20]", "value": "inactive"},
      {"measurement": "inhibition", "setting": "[21]", "value": "inactive"}
    ]}
  ]
}
